Assay results published in ChEMBL document CHEMBL3739303, “Targeting the Src Homology 2 (SH2) Domain of Signal Transducer and Activator of Transcription 6 (STAT6) with Cell-Permeable, Phosphatase-Stable Phosphopeptide Mimics Potently Inhibits Tyr641 Phosphorylation and Transcriptional Activity” (J Med Chem, 2015).
Active and inactive are the calls of the source. The calls are words filed in the database; no cut-off is given here.

Experiments:
[1] = molecular target: T1, Signal transducer and activator of transcription 1 (Mus musculus) (UniProt P42225); assay: Inhibition of IL6-induced STAT1 phosphorylation at Y701 in CD4+ T lymphocytes isolated from C57BL/6J mouse preincubated for 2 hrs followed by activation with plate-bound anti-CD3/anti-CD28 and IL6 for 15 mins by Western blot analysis; type: cell-based
T1 sequence (whole entry): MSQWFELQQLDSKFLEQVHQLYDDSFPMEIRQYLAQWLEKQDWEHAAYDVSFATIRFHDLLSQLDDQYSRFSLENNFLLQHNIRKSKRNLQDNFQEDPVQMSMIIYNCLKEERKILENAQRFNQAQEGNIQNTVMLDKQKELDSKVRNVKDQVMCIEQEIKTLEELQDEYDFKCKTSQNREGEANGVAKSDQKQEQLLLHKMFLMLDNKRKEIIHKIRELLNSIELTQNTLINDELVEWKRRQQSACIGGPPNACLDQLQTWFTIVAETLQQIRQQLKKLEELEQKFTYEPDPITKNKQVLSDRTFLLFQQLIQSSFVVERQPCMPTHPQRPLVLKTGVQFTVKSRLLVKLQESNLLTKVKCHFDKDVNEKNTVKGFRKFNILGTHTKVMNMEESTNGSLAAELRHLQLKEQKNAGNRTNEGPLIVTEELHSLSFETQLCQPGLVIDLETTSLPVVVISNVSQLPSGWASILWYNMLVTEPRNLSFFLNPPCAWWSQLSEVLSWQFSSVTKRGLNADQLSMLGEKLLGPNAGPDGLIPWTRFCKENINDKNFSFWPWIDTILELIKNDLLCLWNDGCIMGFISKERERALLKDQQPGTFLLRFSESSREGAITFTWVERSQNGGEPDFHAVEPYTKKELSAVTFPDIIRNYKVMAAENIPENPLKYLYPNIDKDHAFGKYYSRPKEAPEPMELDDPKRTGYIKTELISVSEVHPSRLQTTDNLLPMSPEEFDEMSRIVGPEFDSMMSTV
Method in brief: (§1)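 CD4+ T cells from C57BL/6J mice, sorted by AutoMACS; activated 15 min with plate-bound anti-CD3 and/or anti-CD28 with IL-2, IL-6 or IL-4; lysed with protease inhibitors plus 10 mM NaF and 1 mM Na3VO4; Bradford-normalised immunoblots for pSTAT1 (Tyr701), pSTAT5 (Tyr694), pSTAT6 (Tyr641) and total STATs.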

[2] = species on record: Mus musculus; assay: Inhibition of IL2-induced STAT5 phosphorylation at Y694 in CD4+ T lymphocytes isolated from C57BL/6J mouse at 0.5 to 5 uM preincubated for 2 hrs followed by activation with plate-bound anti-CD3/anti-CD28 and IL2 for 15 mins by Western blot analysis; type: cell-based; method in brief: as §1
[3] = molecular target: T2, Signal transducer and activator of transcription 6 (Homo sapiens) (UniProt P42226); assay: Inhibition of IL-13-stimulated STAT6 SH2 domain phosphorylation in human Beas-2B cells assessed as inhibition of CCL26 mRNA expression preincubated for 2 hrs followed by stimulation with IL-13 for 24 hrs by RT-PCR analysis
T2 sequence (whole entry): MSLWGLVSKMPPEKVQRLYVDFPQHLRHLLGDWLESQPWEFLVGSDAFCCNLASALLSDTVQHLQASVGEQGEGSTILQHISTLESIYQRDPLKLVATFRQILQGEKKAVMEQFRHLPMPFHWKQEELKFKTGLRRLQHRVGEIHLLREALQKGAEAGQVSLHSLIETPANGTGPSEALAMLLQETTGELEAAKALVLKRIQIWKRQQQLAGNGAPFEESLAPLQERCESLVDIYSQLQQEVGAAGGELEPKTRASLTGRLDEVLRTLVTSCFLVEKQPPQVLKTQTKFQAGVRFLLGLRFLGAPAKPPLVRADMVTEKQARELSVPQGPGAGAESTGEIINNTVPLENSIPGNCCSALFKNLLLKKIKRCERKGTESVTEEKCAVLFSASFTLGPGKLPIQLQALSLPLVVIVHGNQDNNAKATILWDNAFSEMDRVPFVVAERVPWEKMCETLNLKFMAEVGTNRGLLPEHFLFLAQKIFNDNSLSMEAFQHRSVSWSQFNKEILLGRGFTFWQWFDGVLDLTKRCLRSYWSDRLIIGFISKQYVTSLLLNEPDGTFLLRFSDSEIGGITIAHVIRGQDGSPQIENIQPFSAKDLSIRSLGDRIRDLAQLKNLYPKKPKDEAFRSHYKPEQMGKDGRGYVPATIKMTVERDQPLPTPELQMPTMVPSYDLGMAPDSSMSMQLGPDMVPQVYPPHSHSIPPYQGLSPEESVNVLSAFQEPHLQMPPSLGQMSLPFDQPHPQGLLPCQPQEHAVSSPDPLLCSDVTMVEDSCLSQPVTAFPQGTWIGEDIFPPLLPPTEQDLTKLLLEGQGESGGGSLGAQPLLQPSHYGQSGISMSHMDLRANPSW

Compound: C/C(=C\C(=O)N[C@H](C(=O)N1CCC[C@H]1C(=O)N(C)c1ccccc1)C(C)(C)C)c1ccc(C(F)(F)P(=O)(OCOC(=O)C(C)(C)C)OCOC(=O)C(C)(C)C)cc1
- inhibition [1]: inactive
- inhibition [2]: Active
- inhibition [3]: Dose-dependent effect
